Experiments:
Rattus norvegicus [1] = assay: Antiinflammatory activity in albino rat assessed as inhibition of carrageenan-induced paw edema at 0.029 mmol/kg, po after 2 hrs relative to control; type: functional
Method in brief: (§1)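 Adult albino rats of either sex, 120–150 g, six per group. Compounds at 0.029 mmol/kg suspended in saline with a few drops of Tween 80 and given by oral stomach tube. After 1 h, 0.1 ml of freshly prepared 1% carrageenan in saline injected subplantar into the right hind paw. Paw thickness measured at 1–4 h; % edema inhibition versus control; mean ± SEM; ANOVA.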

Rattus norvegicus [2] = assay: Antiinflammatory activity in albino rat assessed as inhibition of carrageenan-induced paw edema at 0.029 mmol/kg, po after 1 hr relative to control; type: functional; method in brief: as §1
Rattus norvegicus [3] = assay: Antiinflammatory activity in albino rat assessed as inhibition of carrageenan-induced paw edema at 0.029 mmol/kg, po after 4 hrs relative to indomethacin; type: functional
Method in brief: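 Rat carrageenan paw edema: oral 0.029 mmol/kg in saline/Tween 80, 1 h before subplantar 0.1 ml 1% carrageenan into the right hind paw; six rats per group. Potency is % inhibition of the test compound divided by % inhibition of indomethacin at 4 h.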

Mus musculus [4] = assay: Analgesic activity in albino mouse assessed as decrease in acetic acid-induced writhing at 11.75 mg/kg, po administered 1 hr prior to acetic acid challenge relative to control; type: functional
Method in brief: (§2)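 Albino mice of either sex, 18–22 g, six per group. Test agents suspended in saline with a few drops of Tween 80 and given by oral stomach tube; controls handled identically without drug. After 1 h, 0.3 ml of 1% acetic acid ip. Writhing contractions counted for 30 min, starting 5 min after injection. % protection versus control mean; mean ± SEM; one-way ANOVA with post hoc test.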

Rattus norvegicus [5] = assay: Antiinflammatory activity in albino rat assessed as inhibition of carrageenan-induced paw edema at 0.029 mmol/kg, po after 3 hrs relative to control; type: functional; method in brief: as §1
Rattus norvegicus [6] = assay: Antiinflammatory activity in albino rat assessed as inhibition of carrageenan-induced paw edema at 0.029 mmol/kg, po after 4 hrs relative to control; type: functional; method in brief: as §1
Rattus norvegicus [7] = assay: Gastrointestinal toxicity in albino rat assessed as ulcerogenic index at 0.029 mmol/kg, po after 5 hrs; type: organism-based; conditions: in vivo
Method in brief: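 Adult albino rats of either sex (120–150 g), 6 per group, got the test compounds orally by stomach tube as a suspension in saline with a few drops of tween 80. They were the same rats used in the carrageenan paw-edema test. Stomachs were then opened along the great curvature and examined for lesions or bleeding. Ulceration was recorded as the number of rats with ulcers out of 6.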

Mus musculus [8] = assay: Analgesic activity in albino mouse assessed as decrease in acetic acid-induced writhing at 10.24 mg/kg, po administered 1 hr prior to acetic acid challenge relative to control; type: functional; method in brief: as §2
Mus musculus [9] = assay: Analgesic activity in albino mouse assessed as decrease in acetic acid-induced writhing at 8.94 mg/kg, po administered 1 hr prior to acetic acid challenge relative to control; type: functional; method in brief: as §2
Mus musculus [10] = assay: Analgesic activity in albino mouse assessed as decrease in acetic acid-induced writhing at 8.59 mg/kg, po administered 1 hr prior to acetic acid challenge relative to control; type: functional; method in brief: as §2
Mus musculus [11] = assay: Analgesic activity in albino mouse assessed as decrease in acetic acid-induced writhing at 8.12 mg/kg, po administered 1 hr prior to acetic acid challenge relative to control; type: functional; method in brief: as §2
Mus musculus [12] = assay: Analgesic activity in albino mouse assessed as decrease in acetic acid-induced writhing at 8.47 mg/kg, po administered 1 hr prior to acetic acid challenge relative to control; type: functional; method in brief: as §2
Mus musculus [13] = assay: Analgesic activity in albino mouse assessed as decrease in acetic acid-induced writhing at 8.33 mg/kg, po administered 1 hr prior to acetic acid challenge relative to control; type: functional; method in brief: as §2
Mus musculus [14] = assay: Analgesic activity in albino mouse assessed as decrease in acetic acid-induced writhing at 8.36 mg/kg, po administered 1 hr prior to acetic acid challenge relative to control; type: functional; method in brief: as §2
Mus musculus [15] = assay: Analgesic activity in albino mouse assessed as decrease in acetic acid-induced writhing at 11.49 mg/kg, po administered 1 hr prior to acetic acid challenge relative to control; type: functional; method in brief: as §2
Mus musculus [16] = assay: Analgesic activity in albino mouse assessed as decrease in acetic acid-induced writhing at 0.8 mg/kg, po administered 1 hr prior to acetic acid challenge; type: functional; method in brief: as §2
Mus musculus [17] = assay: Analgesic activity in albino mouse assessed as decrease in acetic acid-induced writhing at 1 mg/kg, po administered 1 hr prior to acetic acid challenge; type: functional; method in brief: as §2
Mus musculus [18] = assay: Analgesic activity in albino mouse assessed as decrease in acetic acid-induced writhing at 8 mg/kg, po administered 1 hr prior to acetic acid challenge; type: functional; method in brief: as §2
Mus musculus [19] = assay: Analgesic activity in albino mouse assessed as decrease in acetic acid-induced writhing at 8.68 mg/kg, po administered 1 hr prior to acetic acid challenge relative to control; type: functional; method in brief: as §2
Mus musculus [20] = assay: Analgesic activity in albino mouse assessed as decrease in acetic acid-induced writhing at 2 mg/kg, po administered 1 hr prior to acetic acid challenge; type: functional; method in brief: as §2
Mus musculus [21] = assay: Analgesic activity in albino mouse assessed as decrease in acetic acid-induced writhing at 0.4 mg/kg, po administered 1 hr prior to acetic acid challenge; type: functional; method in brief: as §2
Mus musculus [22] = assay: Analgesic activity in albino mouse assessed as decrease in acetic acid-induced writhing at 4 mg/kg, po administered 1 hr prior to acetic acid challenge; type: functional; method in brief: as §2
Mus musculus [23] = assay: Analgesic activity in po dosed albino mouse assessed as decrease in acetic acid-induced writhing administered 1 hr prior to acetic acid challenge; type: functional, organism-based; method in brief: as §2
Mus musculus [24] = assay: Analgesic activity in albino mouse assessed as decrease in acetic acid-induced writhing at 7.69 mg/kg, po administered 1 hr prior to acetic acid challenge relative to control; type: functional; method in brief: as §2
Rattus norvegicus [25] = assay: Antiinflammatory activity in albino rat assessed as inhibition of carrageenan-induced paw edema at 20 mg/kg, po; type: functional
Method in brief: (§3)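 Rat carrageenan paw edema with oral dosing at 10, 15, 20 and 25 mg/kg, suspended in saline with Tween 80, 1 h before subplantar 0.1 ml 1% carrageenan into the right hind paw. % edema inhibition versus control at each dose; IC50 (mg/kg) derived from these four doses.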

Rattus norvegicus [26] = assay: Antiinflammatory activity in po dosed albino rat assessed as inhibition of carrageenan-induced paw edema; type: functional, organism-based
Method in brief: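 Adult albino rats of either sex, 120–150 g, groups of 6. Compound suspended in saline with a few drops of tween 80, given by oral stomach tube 1 h before subplantar injection of freshly prepared 1% carrageenan (0.1 ml) in saline into right hind paw. Paw thickness read at 1–4 h; % edema inhibition versus carrageenan control; mean ± SEM, one-way ANOVA with post hoc test.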

Rattus norvegicus [27] = assay: Antiinflammatory activity in albino rat assessed as inhibition of carrageenan-induced paw edema at 25 mg/kg, po; type: functional; method in brief: as §3
Rattus norvegicus [28] = assay: Antiinflammatory activity in albino rat assessed as inhibition of carrageenan-induced paw edema at 15 mg/kg, po; type: functional; method in brief: as §3
Rattus norvegicus [29] = assay: Antiinflammatory activity in albino rat assessed as inhibition of carrageenan-induced paw edema at 10 mg/kg, po; type: functional; method in brief: as §3
Mus musculus [30] = assay: Analgesic activity in albino mouse assessed as decrease in acetic acid-induced writhing at 9 mg/kg, po administered 1 hr prior to acetic acid challenge relative to control; type: functional; method in brief: as §2

Row | SMILES | inhibition in vivo at 29 µmol/kg (Rattus norvegicus [1]) | inhibition in vivo at 29 µmol/kg (Rattus norvegicus [2]) | relative potency at 29 µmol/kg (Rattus norvegicus [3]) | inhibition in vivo at 29 µmol/kg (Rattus norvegicus [5]) | inhibition in vivo at 29 µmol/kg (Rattus norvegicus [6]) | UI (Rattus norvegicus [7]) | other results
1 | O=C1NC(c2ccc([N+](=O)[O-])cc2)NC2=C1C1CCCN1C(=O)N2c1ccccc1 (centres undefined) | 14.1% | 1.1% | 0.7 | 14.4% | 19.2% |  | inhibition in vivo at 11.75 mg/kg (Mus musculus [4]): 94.6%
2 | N#Cc1ccc(/N=c2\c(C#N)c3n(c(=O)n2-c2ccccc2)CCC3)cc1 | 28.1% | 16.9% | 0.86 | 28.1% | 23.6% | Non-toxic | inhibition in vivo at 10.24 mg/kg (Mus musculus [8]): 82.9%
3 | O=C1NC(c2ccccc2[N+](=O)[O-])NC2=C1C1CCCN1C(=O)N2c1ccccc1 (centres undefined) | 14.1% | 12.3% | 0.13 | 8.65% | 3.73% |  | inhibition in vivo at 11.75 mg/kg (Mus musculus [4]): 86.8%
4 | CCCC/N=c1/c(C#N)c2n(c(=O)n1-c1ccccc1)CCC2 | 24% | 11.2% | 0.81 | 19.4% | 22.4% | Non-toxic | inhibition in vivo at 8.94 mg/kg (Mus musculus [9]): 88.7%
5 | N#Cc1c2n(c(=O)n(-c3ccccc3)/c1=N\CCO)CCC2 | 22.3% | 5.6% | 1 | 25.9% | 27.3% | Non-toxic | inhibition in vivo at 8.59 mg/kg (Mus musculus [10]): 87.8%
6 | CCO/C=N/C1=C(C#N)C2CCCN2C(=S)N1CC (centres undefined) | 19% | 12.3% | 0.75 | 20.9% | 20.5% | Non-toxic | inhibition in vivo at 8.12 mg/kg (Mus musculus [11]): 88.1%
7 | C=CC/N=c1/c(C#N)c2n(c(=O)n1-c1ccccc1)CCC2 | 19% | 2.23% | 0.52 | 23.1% | 14.3% | Non-toxic | inhibition in vivo at 8.47 mg/kg (Mus musculus [12]): 81.1%
8 | NC1=C(/C(N)=N\O)C2CCCN2C(=O)N1c1ccccc1 (centres undefined) | 14.9% | 4.45% | 1 | 21.6% | 27.3% |  | inhibition in vivo at 8.33 mg/kg (Mus musculus [13]): 85.9%
9 | N/N=C(/N)C1=C(N)N(c2ccccc2)C(=O)N2CCCC12 (centres undefined) | 27.3% | 8.97% | 0.84 | 25.9% | 23% |  | inhibition in vivo at 8.36 mg/kg (Mus musculus [14]): 79%
10 | N#Cc1c2n(c(=O)n(-c3ccccc3)/c1=N/c1cccc(C(F)(F)F)c1)CCC2 | 7.44% | 8.97% | 0.34 | 8.63% | 9.31% |  | inhibition in vivo at 11.49 mg/kg (Mus musculus [15]): 63.8%
11 | N#CC1=C(NCCN)N(c2ccccc2)C(=O)N2CCCC12 (centres undefined) | 27.3% | 15.7% | 0.61 | 25.9% | 16.9% |  | inhibition in vivo at 0.8 mg/kg (Mus musculus [16]): 81.3%; inhibition in vivo at 1 mg/kg (Mus musculus [17]): 90.6%; inhibition in vivo at 8 mg/kg (Mus musculus [18]): 96.4%; inhibition in vivo at 8.68 mg/kg (Mus musculus [19]): 96.3%; inhibition in vivo at 2 mg/kg (Mus musculus [20]): 94.4%; inhibition in vivo at 0.4 mg/kg (Mus musculus [21]): 49.4%; inhibition in vivo at 4 mg/kg (Mus musculus [22]): 96%; IC50 (Mus musculus [23]): 0.402 mg/kg
12 | C/N=c1/c(C#N)c2n(c(=O)n1-c1ccccc1)CCC2 | 26.5% | 19.1% | 1.27 | 30.2% | 34.8% | Non-toxic | inhibition in vivo at 7.69 mg/kg (Mus musculus [24]): 74%; inhibition in vivo at 20 mg/kg (Rattus norvegicus [25]): 50.8%; IC50 (Rattus norvegicus [26]): 17.77 mg/kg; inhibition in vivo at 25 mg/kg (Rattus norvegicus [27]): 62.7%; inhibition in vivo at 15 mg/kg (Rattus norvegicus [28]): 43%; inhibition in vivo at 10 mg/kg (Rattus norvegicus [29]): 36%
13 | CC/N=c1/c(C#N)c2n(c(=O)n1-c1ccccc1)CCC2 | 23.1% | 7.82% | 1.11 | 24.5% | 30.4% | Non-toxic | inhibition in vivo at 8.12 mg/kg (Mus musculus [11]): 74.4%
14 | CCO/C=N/C1=C(C#N)C2CCCN2C(=O)N1c1ccccc1 (centres undefined) | 9.12% | 22.4% | 0.18 | 5.78% | 4.96% | Non-toxic | inhibition in vivo at 9 mg/kg (Mus musculus [30]): 69.8%

From ChEMBL document CHEMBL1155292, “Synthesis, analgesic and anti-inflammatory activities evaluation of some bi-, tri- and tetracyclic condensed pyrimidines” (Eur J Med Chem, 2009)
